Only some compounds are listed: those with a hit (about 4.5% of all), similar ones and a draw of the others.
OX1R antag-1: blocks the human orexin 1 receptor. O43613. CHO/OX1R cells, Fluo-8 calcium fluorescence, orexin A. inhibition, % at 5 µM. 330,000 compounds, 0.43% hits. AID 434989;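 active means inhibition above its plate's threshold, mean inhibition of all tested compounds on the plate plus 3 SD, cut at about 37% in these data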;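 further: 0% = orexin A challenge wells and 100% = SB-334867-A antagonist wells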
Target sequence (O43613 whole entry, looked up): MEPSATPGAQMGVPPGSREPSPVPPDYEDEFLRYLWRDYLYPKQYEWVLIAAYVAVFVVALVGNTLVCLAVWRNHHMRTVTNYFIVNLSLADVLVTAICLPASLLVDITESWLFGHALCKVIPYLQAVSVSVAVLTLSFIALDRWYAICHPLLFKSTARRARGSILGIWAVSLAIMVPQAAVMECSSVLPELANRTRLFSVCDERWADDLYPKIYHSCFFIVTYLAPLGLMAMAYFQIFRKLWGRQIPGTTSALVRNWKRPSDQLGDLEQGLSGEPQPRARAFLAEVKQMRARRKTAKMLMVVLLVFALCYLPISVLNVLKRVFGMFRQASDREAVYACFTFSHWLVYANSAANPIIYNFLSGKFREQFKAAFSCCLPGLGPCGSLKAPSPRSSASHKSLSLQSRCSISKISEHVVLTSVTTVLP
OX1R antag-2: OX1R (human) antagonism. O43613. OX1R-expressing cells, FRET antagonist read-out. inhibition, % at 6.6 µM. 330,000 compounds, 1.8% hits. AID 485270; in the data active means inhibition mostly above about 38%, no sharp cut-off; inactive means mostly below about 40%;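 further: 0% = agonist challenge alone and 100% = reference antagonist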
GPR7 antag: antagonists of human GPR7 (neuropeptides B/W receptor 1); GPR7-expressing cells, fluorescence antagonist assay; inhibition, % at 4.4 µM; 290,000 compounds, 1.1% hits; in the data active means inhibition above about 16%, passing the limit was not always enough;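 further: cells stimulated with the agonist NPW; 0% = agonist with vehicle and 100% = vehicle without agonist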
Target sequence (P48145 whole entry, looked up): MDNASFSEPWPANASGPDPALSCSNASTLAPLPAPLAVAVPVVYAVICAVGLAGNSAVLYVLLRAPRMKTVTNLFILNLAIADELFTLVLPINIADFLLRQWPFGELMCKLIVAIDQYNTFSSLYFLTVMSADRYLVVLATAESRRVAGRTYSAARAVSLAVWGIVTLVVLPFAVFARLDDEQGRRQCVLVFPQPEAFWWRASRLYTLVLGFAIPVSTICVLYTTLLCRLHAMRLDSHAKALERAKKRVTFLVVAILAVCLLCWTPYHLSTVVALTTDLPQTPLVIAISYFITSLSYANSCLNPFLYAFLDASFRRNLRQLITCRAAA
CHO parental Ca: signal in parental CHO cells, OX1R antagonist counter-screen; parental CHO-K1, ATP-induced calcium, Fluo-8 fluorescence; inhibition, % at 5.6 µM; 330,000 compounds, 0.63% hits; AID 463079;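 active means inhibition above that plate's mean sample inhibition plus 3 SD, cut at about 26% in these data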;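 further: 0% = ATP-challenged DMSO wells and 100% = DMSO wells without ATP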
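Test system: untransfected parental CHO cell line. Compound: one dose, 5.6 µM nominal. Detection: intracellular calcium via Fluo-8 no-wash fluorescent dye. Measure: % inhibition. Benchmarks: ATP-challenged DMSO wells low, unchallenged DMSO wells high.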
TAAR1 antagonist: antagonists of human TAAR1; Q96RJ0; inhibition, % at 3 µM; CHO RD-HGA16 TAAR1, Fluo-8 calcium fluorescence, antagonist; 360,000 compounds, 1.5% hits;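 active means inhibition above a per-plate cutoff, the mean inhibition of test compounds on that plate plus 3 SD, cut at about 49% in these data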;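 further: 0% = DMSO plus EC80 beta-PEA response and 100% = DMSO alone without agonist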
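Test system – hTAAR1-expressing CHO RD-HGA16 cells, Gα16-coupled · Also added – β-PEA at EC80 concentration, post-compound challenge · Compound – 3 µM, single point · Incubation – dye loading 75 min at 37 °C, then 30 min room temperature · Measured by – Fluo-8 intracellular calcium dye fluorescence, real-time kinetic reads · Benchmarks – vehicle and agonist controls · Replicates – singlicate, one well per test compound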
TAAR1 ag: agonists of human TAAR1; 360,000 compounds, 0.99% hits; activation, % at 3 µM; CHO RD-HGA16 TAAR1, Fluo-8 calcium fluorescence; vehicle wells 0%, saturating PEA agonist 100%;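 active means activation above the mean activation of all test compounds in the run plus 3 SD, cut at about 38% in these data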
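System: CHO RD-HGA16 cells carrying human TAAR1 plus Gα16; Incubation: 17-24 h seeding, 75 min 37 °C dye, 30 min RT; Measured by: Fluo-8 fluorescence, 5 s baseline then 140 s kinetic read; Control set: DMSO and PEA EC100; Replication: single well for each compound.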
TAAR1 ag conf: human TAAR1 agonism, confirmed. 2,400 compounds, 82% hits. shares compounds with TAAR1 ag. activation, % at 3 µM. CHO RD-HGA16 TAAR1, Fluo-8 calcium fluorescence; scaled: DMSO 0%, maximal phenethylamine 100%;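 active means activation above a cutoff set at the run's mean compound activation plus 3 SD, cut at about 39% in these data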
Ga16 ag counter: counter-screen for TAAR1 agonists: nonselective agonists in parental cells; activation, % at 3 µM; 2,400 compounds, 50% hits; shares compounds with TAAR1 ag; CHO-Ga16 parental, Fluo-8 calcium fluorescence; normalized to maximal ATP response, DMSO zero;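 active means activation above the run cutoff, the mean activation over all tested wells plus 3 SD, cut at about 12% in these data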;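 further: 0% = DMSO wells and 100% = maximal ATP response on the peak over basal ratio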
TAAR1 desensitize: TAAR1 response desensitization, agonist counter-screen; inhibition, % at 3 µM; shares compounds with TAAR1 ag; AID 651951; CHO RD-HGA16 hTAAR1, Fluo-8 calcium, beta-PEA response inhibition; 2,400 compounds, 46% hits;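 active means inhibition above the run cutoff, the mean inhibition of all test compounds plus 3 SD, cut at about 49% in these data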;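 further: beta-PEA stimulus applied at its EC80; loss of beta-PEA calcium signal after compound pretreatment read as receptor desensitization; 0% = DMSO with beta-PEA at EC80 and 100% = DMSO alone without agonist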
Ga16 antag count: nonselective Ga16 antagonism, counter-screen | shares compounds with TAAR1 ag | CHO-Ga16 ATP-induced calcium, Fluo-8 fluorescence | inhibition, % at 3 µM | 2,400 compounds, 39% hits | AID 651952;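 active means inhibition above the plate's mean compound inhibition plus 3 SD, computed per plate, cut at about 22% in these data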;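 further: 0% = EC80 ATP with DMSO and 100% = DMSO wells without ATP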
Starred values were filed as active, the others as inactive; . = not tested or not shown.

SMILES | OX1R antag-1 | OX1R antag-2 | GPR7 antag | CHO parental Ca | TAAR1 antagonist | TAAR1 ag | TAAR1 ag conf | Ga16 ag counter | TAAR1 desensitize | Ga16 antag count
S=C(SCc1nc(-c2ccc(Cl)cc2)no1)N1CCSCC1 | . | . | . | . | -15 | -1 | . | . | . | .
CC(=O)c1cccc(-c2ccnc3c2CC(C(=O)Nc2cccc(C(F)(F)F)c2)O3)c1 (stereo not drawn) | . | . | . | . | 35 | 3 | . | . | . | .
COc1ccc2c(c1OC)C(=O)N1c3ccccc3SC21 (stereo not drawn) | -23 | 32 | -1 | -29 | 6 | 9 | . | . | . | .
O=C(CC1Nc2ccccc2NC1=O)NCCc1ccccc1 (stereo not drawn) | -12 | 29 | 4 | -11 | 57* | 91* | 98* | 2 | 74* | -8
O=C(COC(=O)/C=C/c1ccc(OC(F)F)cc1)NCc1cccs1 | 7 | 7 | -18 | 5 | 61* | 82* | 15 | 11 | -1 | 5
CC1(C(=O)NS(=O)(=O)c2ccccc2C(F)(F)F)CCN1C(=O)c1cccc(F)c1 (stereo not drawn) | . | . | . | . | -5 | 3 | . | . | . | .
Cc1cc2c(cc1S(=O)(=O)CCC(=O)NCCc1ccccc1)OCC(=O)N2 | -25 | 23 | -8 | -6 | 52* | 89* | 101* | 0 | 75* | 1
COc1cccc(C(=O)Nc2ccc(-n3nncc3C(C)(C)C)cc2)c1 | -8 | 20 | 0 | -11 | -5 | 3 | . | . | . | .
NC(Cc1ccc(C(F)(F)F)cc1)c1csc(Nc2nncc3ccccc23)n1 (stereo not drawn) | . | . | . | . | 36 | 55* | 140* | 58* | 106* | 69*
COc1cccc(NC(=O)CN(C)C(=O)c2cc(-c3ccco3)nc3ccccc23)c1 | -24 | 35 | . | -16 | 48 | 13 | . | . | . | .
O=C(Nc1ccc(Cl)cc1)Nc1nc(-c2ccccc2)cs1 | 13 | 2 | -12 | 5 | 12 | 3 | . | . | . | .
CCCOc1ccc(-c2c(C(=O)N/N=C/c3cccs3)nnn2-c2nonc2N)cc1 | -18 | 17 | -29 | -19 | . | . | . | . | . | .
CCC1=NN2C(=N)/C(=C/c3cc(C)n(Cc4ccccc4)c3C)C(=O)N=C2S1 | 97* | 19 | -12 | 70* | 91* | 104* | 104* | 72* | 95* | 77*
O=C(N[C@@H](Cc1cccnc1)C(=O)N1CCC[C@H]1C(=O)NCCc1ccccc1Cl)c1ccc(Cl)c(Cl)c1 | . | . | . | . | 91* | 71* | 84* | 5 | 103* | 21
COc1cccc(C(O)c2nc(-c3ccc(N(C)C)cc3)cs2)c1 (stereo not drawn) | . | . | . | . | 15 | 9 | . | . | . | .
O=C(NCc1ccc(Cl)cc1)c1ccc(Cn2cc(C(F)(F)F)ccc2=O)cc1 | -10 | -7 | 6 | 2 | 30 | 66* | 22 | 24* | 28 | 26*
O=C(N[C@@H](Cc1cccnc1)C(=O)N1CCC[C@H]1C(=O)NCCc1ccccc1Cl)c1cccs1 | . | . | . | . | 48 | 48* | 82* | 4 | 84* | 4
COc1cc(N/N=C/c2ccccc2O)ncn1 | -13 | 11 | -4 | 5 | 5 | 49* | 57* | 9 | 53* | 11
C=CCN1C=C/C(=C\C=C(C#N)C#N)c2ccccc21 | 4 | 32 | -3 | 19 | 29 | 66* | 74* | 8 | 66* | 26*
O=C(Cc1ccc(-n2cccc2)cc1)NCc1ccccc1Cl | -17 | 15 | 3 | -15 | 50* | 77* | 1 | 0 | -4 | -1
COc1ccc(-c2cc(C(=O)N/N=C/c3cccnc3)c3ccccc3n2)cc1 | . | . | 3 | . | 11 | 6 | . | . | . | .
Clc1cccc(Cl)c1CSc1nnc(-c2ccncc2)s1 | -7 | 14 | -1 | 0 | 79* | 117* | 128* | 117* | 100* | 75*
Cc1ccc(NC(=O)N2CCCC(c3ccccc3)C2)cc1 (stereo not drawn) | -9 | -1 | -6 | -5 | 21 | 49* | 58* | -1 | 33 | 3
COc1ccc(S(=O)(=O)N2CCCC2CNC(=O)C(=O)NCCc2ccccc2)cc1 (stereo not drawn) | -8 | 39* | . | -16 | 97* | 92* | 87* | 10 | 87* | 30*
COc1cc(/C=C/C(=O)OCC(=O)Nc2ccc([N+](=O)[O-])cc2)ccc1O | 21 | 6 | 14 | 30 | 46 | 72* | 77* | 43* | 58* | 39*
SMILES | OX1R antag-1 | OX1R antag-2 | GPR7 antag | CHO parental Ca | TAAR1 antagonist | TAAR1 ag | TAAR1 ag conf | Ga16 ag counter | TAAR1 desensitize | Ga16 antag count
CCOC(=O)c1sc(NC(=O)c2cccs2)cc1C | -10 | 36 | -16 | -23 | 7 | 1 | . | . | . | .
COc1ccc(Cn2cc(CN3[C@@H](c4ccccc4)COc4cc(Br)ccc4S3(=O)=O)nn2)cc1 | . | . | . | . | -22 | 2 | . | . | . | .
O=c1cnnc(Nc2ccc(F)cc2)[nH]1 | -13 | 17 | -18 | 18 | 25 | 46* | 57* | 2 | 3 | 4
COc1ccc(-n2nc3c(N4CCC(C(=O)NCC(C)c5ccccc5)CC4)nnc(C)c3c2C)cc1 (stereo not drawn) | -40 | 13 | 8 | -19 | 3 | 59* | 56* | 1 | 26 | -1
CC(=O)c1c(C)[nH]c(C(=O)CN2C(=O)NC(C)(c3ccc(C)cc3)C2=O)c1C (stereo not drawn) | -16 | 1 | 20* | -7 | 42 | 85* | 113* | 56* | 60* | 36*
COc1cccc(-c2nc(N3CCCCC3C)c3ccccc3n2)c1O (stereo not drawn) | -25 | 22 | -32 | 6 | -22 | 4 | . | . | . | .
Cc1nnc(NC(=O)c2sc3ccccc3c2Cl)s1 | -27 | 36 | 12 | -1 | -1 | 10 | . | . | . | .
O=C(NNC(=S)NC(=O)c1ccccc1)c1ccc([N+](=O)[O-])cc1 | -10 | 4 | 4 | -3 | 27 | 64* | 70* | 46* | 19 | 22*
O=C(COC(=O)/C=C/c1ccc(Cl)cc1)Nc1ccc2[nH]c(=O)[nH]c2c1 | 1 | 5 | . | 5 | -14 | 3 | . | . | . | .
